KCC2 mod: modulates chloride dependent transport by human KCC2 | AID 1456 | Q9H2X9 | KCC2 cells, thallium flux FluoZin-2 fluorescence | B-score of Tl+ flux slope (higher = more flux/activation; lower = inhibition) at 10 µM | hit rate 2.2% among 190,000;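 active = thallium flux slope and its plate-corrected score both differing from the plate sample mean at a set confidence after two filtering rounds, in either direction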;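 also: slope of fluorescence scaled to starting intensity during 10 to 20 s after thallium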
ROMK mod: modulates human ROMK potassium channel activity; P48048; Tet-inducible ROMK, thallium flux fluorescence; actives lie on both sides; B-score at 10 µM; hit rate 2% among 130,000; AID 1918;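 active = signal ratio slope over the read window, or its plate-corrected B-score, at least 3 SD from the plate mean, either direction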;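 also: B-score of the F/F0 ratio slope over 7 to 12 s after thallium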
Rad51 HR inh: blocks human Rad51 in homologous recombination. Q06609. hRad51 DNA strand exchange, fluorescence dequenching. inhibition, % at 10 µM. hit rate 0.085% among 200,000. AID 1385;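 active = inhibition above 40% at the single screening dose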
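Material: hRad51 filaments on single-stranded DNA; Reagent: Donor/quencher-labelled 47-bp dsDNA substrate; Compound: 10 µM final, single point; Schedule: 37 °C 15-min filament assembly, 30-min compound preincubation, 15-min exchange; Technique: FRET fluorescence, excitation 485 nm, emission 520 nm; Benchmarks: control wells and blank wells on each plate.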
PKD1 inh: blocks activity of human protein kinase D1; hit rate 0.056% among 200,000; AID 797; Q15139; PKD1 kinase fluorescence polarization assay; inhibition, % (concentration not given with the values); in the data active = inhibition above about 50%
Target sequence (Q15139 whole entry, looked up): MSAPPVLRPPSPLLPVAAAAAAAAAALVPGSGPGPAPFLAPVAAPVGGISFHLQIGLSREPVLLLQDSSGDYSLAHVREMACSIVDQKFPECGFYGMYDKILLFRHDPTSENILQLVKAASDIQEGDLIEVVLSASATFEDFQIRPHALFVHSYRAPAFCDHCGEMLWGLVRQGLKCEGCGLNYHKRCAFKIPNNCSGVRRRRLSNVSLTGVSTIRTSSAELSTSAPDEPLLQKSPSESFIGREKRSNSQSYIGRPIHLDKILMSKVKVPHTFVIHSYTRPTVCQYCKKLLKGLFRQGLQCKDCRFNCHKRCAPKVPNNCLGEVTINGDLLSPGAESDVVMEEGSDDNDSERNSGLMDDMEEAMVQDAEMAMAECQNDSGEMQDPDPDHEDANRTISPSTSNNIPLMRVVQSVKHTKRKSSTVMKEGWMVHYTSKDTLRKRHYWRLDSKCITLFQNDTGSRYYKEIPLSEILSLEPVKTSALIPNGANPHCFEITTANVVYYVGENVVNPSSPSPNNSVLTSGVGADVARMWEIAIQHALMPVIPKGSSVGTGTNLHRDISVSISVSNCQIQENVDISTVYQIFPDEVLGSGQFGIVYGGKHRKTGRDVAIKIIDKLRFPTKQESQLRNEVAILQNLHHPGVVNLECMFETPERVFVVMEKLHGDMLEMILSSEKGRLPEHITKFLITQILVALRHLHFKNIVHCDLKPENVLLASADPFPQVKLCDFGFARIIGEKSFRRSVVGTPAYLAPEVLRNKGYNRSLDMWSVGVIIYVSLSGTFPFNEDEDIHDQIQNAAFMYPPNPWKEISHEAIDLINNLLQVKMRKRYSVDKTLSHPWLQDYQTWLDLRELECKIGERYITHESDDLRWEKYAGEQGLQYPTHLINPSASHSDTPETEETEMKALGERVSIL
Each line names hits and unclear results; the compound was inactive in the other large screens. The list is not random: actives were taken first. Their share in the collection is about 3%.

COc1ccc(Cc2nnc3n2N=C(c2cc4ccccc4o2)CS3)cc1OC	none (no result: ROMK mod)
CCOc1ccccc1C(=O)Nc1nccs1	Rad51 HR inh 133.7
O=C(N/N=C1/CCCc2ccccc21)c1cc([N+](=O)[O-])cc([N+](=O)[O-])c1	none
Oc1ccc(/C=N/NC(=S)Nc2cccnc2)cc1O	none
CNC(=S)N/N=C1\C(=O)c2cccc3cccc1c23	KCC2 mod 43 (no result: ROMK mod)
CC1SC2(NC1=O)C1CC3CC(C1)CC2C3 (stereo not drawn)	none (no result: Rad51 HR inh)
Cc1ccc(CSCC(=O)NCCc2ccccc2)cc1	none
CCc1ccc2[nH]c(=O)c(CN(CC3CCCO3)C(=S)NCc3ccco3)cc2c1 (stereo not drawn)	none (no result: PKD1 inh)
Cc1ccc(/C=N/n2c(-c3cccs3)n[nH]c2=S)cc1	KCC2 mod 30.3 (no result: ROMK mod)
CC1CCCC(C(=O)OCc2ccccc2)N1 (stereo not drawn)	none (no result: ROMK mod)
O=C(OC1C[C@@H]2CC3C[C@H](C1)N2CC3=O)c1c[nH]c2ccccc12 (stereo partly drawn)	none (no result: KCC2 mod, ROMK mod, PKD1 inh)
CNCCCC1Sc2ccccc2Oc2ccccc21 (stereo not drawn)	ROMK mod -3.68
COc1ccc(/C=C\C(=O)c2c(O)ccc3c(C)cc(=O)oc23)cc1OC	none (no result: ROMK mod)
CC(C)NC(=S)N/N=C/c1cc(Br)ccc1O	KCC2 mod 5.9
Fc1ccc(NC(=S)NN=C2CCCCCC2)cc1	KCC2 mod 22 (no result: ROMK mod)
COc1ccccc1CC1S/C(=N/N=C/c2ccco2)NC1=O (stereo not drawn)	none
O=C(O)CCCN=CC1=C(O)CNC1=O	none
CCn1c(=S)[nH]c2nc3c(cc2c1=O)CCCC3	KCC2 mod 42 (no result: ROMK mod)
CCCCCOCC1CC(C/C(C)=N/NC(N)=S)C(=O)O1 (stereo not drawn)	none
CSc1ccccc1NC(=O)CSCc1ccc(C)cc1	KCC2 mod -3.86 (no result: ROMK mod)
CCOC(=O)c1ccc(NC(=S)NC(=O)COc2ccccc2)cc1	KCC2 mod 18 (no result: ROMK mod)
Cc1csc(SC(C)c2nc3scc(-c4ccccc4)c3c(=O)[nH]2)n1 (stereo not drawn)	Rad51 HR inh 40.1 (no result: ROMK mod, PKD1 inh)
CSc1nsc2nc(=O)c(/C=C3\C=Nc4ccccc43)c(N)n12	KCC2 mod -3.13, ROMK mod 2.07
O=C(CSc1ncn(-c2ccccc2)n1)c1cccs1	Rad51 HR inh 68 (no result: ROMK mod)
O=C(Nc1ccc(S(=O)(=O)NC2=NCCCCC2)cc1)C1COc2ccccc2O1 (stereo not drawn)	Rad51 HR inh 40.5 (no result: ROMK mod, PKD1 inh)
CCCCC1CCC(c2nc(-c3ccccn3)no2)CC1 (stereo not drawn)	none (no result: ROMK mod)
CCCc1ccc(C(=O)NNc2ccccc2F)cc1	none (no result: ROMK mod, PKD1 inh)
O=S1(=O)Nc2c(ccc3cccnc23)-c2ccccc21	KCC2 mod 4.1 (no result: Rad51 HR inh)
NCC/C=C1/c2ccccc2CSc2ccccc21	ROMK mod -5.18
FC(F)(F)c1nc(=S)c2ccccc2[nH]1	KCC2 mod 31.9
CCn1cc(/C=N/N=C2\CCC3C4CCc5cc(O)ccc5C4CC[C@]23C)c(C)n1 (stereo partly drawn)	none
COc1ccccc1C1CC(c2ccc(Cl)cc2)Nc2nc(N)nn21 (stereo not drawn)	none (no result: ROMK mod)
CC(C)n1c(-c2ccc(C(C)(C)C)cc2)n[nH]c1=S	KCC2 mod 37 (no result: ROMK mod)
COC(=O)c1cc(NC(=O)c2c(Cl)cnn2C)cc(C(=O)OC)c1	none
Cc1[nH]nc2c1C(=O)CCC2	Rad51 HR inh 86 (no result: ROMK mod)
Cc1cc(OCc2nc(-c3ccncc3)no2)cc(C)c1Cl	none
Cn1c2ccccc2c2nnc(SCC(=O)NCc3ccoc3)nc21	none
N#Cc1nc(Cc2cccc3ccccc23)oc1N1CCC(C(N)=O)CC1	KCC2 mod -7.41
Oc1c(CN2CCN(c3ccccn3)CC2)cc(Cl)c2cccnc12	KCC2 mod 7.01 (no result: ROMK mod)
Cc1c(-c2n[nH]c(=S)n2-c2ccc(C(F)(F)F)cc2)nnn1-c1ccccc1	none
CCN(CC)S(=O)(=O)c1ccc2[nH]c(=O)cc(C(=O)Nc3ccc(C)c(S(=O)(=O)N(CC)CC)c3)c2c1	none
COc1cc(C(=O)Nc2cccc(C)c2C)c(Br)c(OC)c1OC	Rad51 HR inh 48.5
CC1CCN(c2ccccc2NC(=S)NC(=O)c2ccco2)CC1	KCC2 mod 15 (no result: ROMK mod)
COc1ccccc1NC(=O)Nc1ccc(F)c(F)c1	Rad51 HR inh 40.8
CCCCNc1cc(F)nc(N)n1	none
CCCc1[nH]nc2c1C(c1cc(OC)cc(OC)c1)C(C#N)=C(N)O2 (stereo not drawn)	none
CCOC(=O)c1c(-c2ccccc2)oc2ccc(O)c(CN(C)C)c12	none
COc1ccc(CC(=O)N2CCC(c3ccccc3)C2)cc1 (stereo not drawn)	none
CCOc1ccc(NC(=S)NC(=O)/C=C/c2ccc(C)cc2)c([N+](=O)[O-])c1	none (no result: Rad51 HR inh)
Cc1cccc(C(=O)NCC(c2ccc(F)cc2)N2CCOCC2)c1 (stereo not drawn)	none
O=C(COc1ccccc1)NC(=S)N1CCc2ccccc21	KCC2 mod 56
Cc1ccc(N=Nc2ccc(O)c3ncccc23)cc1	KCC2 mod 11.2
Cc1cc(NC(=O)CCC(=O)N(CC(=O)NC2CCCC2)c2ccccc2)no1	none
CCOC(=O)c1c(C)[nH]c(=S)c(C#N)c1-c1ccc(Cl)cc1	KCC2 mod 11
CC1(C(=O)NC(=S)NNC(=O)c2ccncc2)CCCCC1	none
O=C(CCCSc1nc2ccccc2[nH]1)N1CCN(c2ccc([N+](=O)[O-])cc2)CC1	ROMK mod -5.4
S=C(Nc1ccc(Cl)cc1Cl)Nc1ccccc1Oc1ccccc1	KCC2 mod 25 (no result: ROMK mod)
CCOC(=O)c1cc(-c2cccc(C(F)(F)F)c2)nc2nc(SC)[nH]c(=O)c12	none
CCCCCOCC1CC(C/C(C)=N/Nc2nc(-c3ccccc3)cs2)C(=O)O1 (stereo not drawn)	Rad51 HR inh 62 (no result: KCC2 mod, ROMK mod)
Cc1cccc2cc(/C=C3\N=C(c4ccccc4)OC3=O)c(N3CCOCC3)nc12	ROMK mod -5 (no result: KCC2 mod, Rad51 HR inh)
CCOc1ccc(C(C)=O)cc1CSc1nc2nc(C)cc(C)n2n1	none
CCOc1ccc(OCCSc2nnnn2-c2ccccc2)cc1	none (no result: ROMK mod)
COc1ccccc1NC(=O)N(Cc1cc2cc(OC)c(OC)cc2[nH]c1=O)CC1CCCO1 (stereo not drawn)	KCC2 mod -3.31
Cc1cccc(N2C(=O)C(Oc3ccc(Cl)cc3Cl)C2C=O)c1C (stereo not drawn)	KCC2 mod -3.01, ROMK mod -4.89
COc1ccccc1N1CCN(Cc2cc(Br)c(O)c3ncccc23)CC1	KCC2 mod 7.18 (no result: ROMK mod)
COc1cc(OC)cc(C(=O)Nc2nc(-c3ccccc3)c(-c3ccccc3)o2)c1	KCC2 mod 10 (no result: ROMK mod)
O=C(O)c1cc2c(s1)-c1ccccc1CC2	none
O=C(COc1ccc(-c2nnc(N3CCCCC3)c3ccccc23)cc1)N1CCCCC1	ROMK mod -3.2
O=C(NC(=S)Nn1cnc2c(cnn2-c2ccccc2)c1=O)c1ccc(Cl)cc1	none (no result: ROMK mod)
CCC/C(=N/NC(=O)c1cccc(Cl)c1)c1ccccc1	KCC2 mod 11.8
CN(C)c1ccc([C@@H]2[C@@H]([N+](=O)[O-])[C@H]3C=Cc4ccccc4N3[C@H]2C(=O)c2ccc(Cl)cc2)cc1	none
Cc1[nH][nH]c(=O)c1C(c1c(C)[nH][nH]c1=O)c1cn(Cc2ccc(F)cc2)c2ccccc12	ROMK mod -4.76
CC(C)COn1c(=S)[nH]c2ccccc2c1=O	KCC2 mod 49 (no result: ROMK mod)

High-throughput results deposited in PubChem BioAssay by several laboratories.
